Values after ≈ are worked out from the molar mass of the structure shown.
Tested on: Saccharomyces cerevisiae
Experiment: Antifungal activity against Saccharomyces cerevisiae after 5 days by broth microdilution method
Assay type: functional
Conditions: 120 h
For `C[C@@H](c1nc(-c2ccc(C#N)cc2)cs1)[C@](O)(Cn1cncn1)c1cc(F)ccc1F` [ISAVUCONAZOLE], the MIC50 was 0.03 µg/mL (≈ 0.0686 µM) and the MIC90 was 0.5 µg/mL (≈ 1.14 µM).

Tested on: Rhodotorula mucilaginosa
Experiment: Antifungal activity against Rhodotorula mucilaginosa after 7 days by Etest
Assay type: functional
Conditions: 168 h
Compound `C[C@@H](c1nc(-c2ccc(C#N)cc2)cs1)[C@](O)(Cn1cncn1)c1cc(F)ccc1F` [ISAVUCONAZOLE] has an MIC50 of 1 µg/mL (≈ 2.29 µM) and an MIC90 of 4 µg/mL (≈ 9.14 µM).

Tested on: Rhodotorula mucilaginosa
Experiment: Antifungal activity against Rhodotorula mucilaginosa after 7 days by broth microdilution method
Assay type: functional
Conditions: 168 h
`C[C@@H](c1nc(-c2ccc(C#N)cc2)cs1)[C@](O)(Cn1cncn1)c1cc(F)ccc1F` [ISAVUCONAZOLE] gave an MIC50 of 0.5 µg/mL (≈ 1.14 µM) and an MIC90 of 2 µg/mL (≈ 4.57 µM).

Tested on: Magnusiomyces capitatus
Experiment: Antifungal activity against Dipodascus capitatus after 3 days by broth microdilution method
Assay type: functional
Conditions: 72 h
In the case of `C[C@@H](c1nc(-c2ccc(C#N)cc2)cs1)[C@](O)(Cn1cncn1)c1cc(F)ccc1F` [ISAVUCONAZOLE], the MIC50 is reported as 0.06 µg/mL (≈ 0.137 µM) and the MIC90 is reported as 0.5 µg/mL (≈ 1.14 µM).

Tested on: Magnusiomyces capitatus
Experiment: Antifungal activity against Dipodascus capitatus after 4 days by Etest
Assay type: functional
Conditions: 96 h
In the case of `C[C@@H](c1nc(-c2ccc(C#N)cc2)cs1)[C@](O)(Cn1cncn1)c1cc(F)ccc1F` [ISAVUCONAZOLE], the MIC50 is reported as 0.125 µg/mL (≈ 0.286 µM) and the MIC90 is reported as 1 µg/mL (≈ 2.29 µM).

Tested on: Magnusiomyces capitatus
Experiment: Antifungal activity against Dipodascus capitatus after 48 hrs by broth microdilution method
Assay type: functional
Conditions: not given
Outline: (§1)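 CLSI M27-A3 broth microdilution. Isolates were identified by ITS1-5.8S-ITS2 sequencing, kept at −70°C in sterile water, and revived on potato dextrose or Sabouraud agar. Drug ranges in wells were 0.015–16 or 0.125–128 μg/ml, depending on the agent. Plates were incubated at 35°C and MICs read visually at 48 h. QC strains were C. krusei ATCC 6258 and C. parapsilosis ATCC 22019.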
`C[C@@H](c1nc(-c2ccc(C#N)cc2)cs1)[C@](O)(Cn1cncn1)c1cc(F)ccc1F` [ISAVUCONAZOLE] showed an MIC50 of 0.06 µg/mL (≈ 0.137 µM) and an MIC90 of 0.5 µg/mL (≈ 1.14 µM).

Tested on: Magnusiomyces capitatus
Experiment: Antifungal activity against Dipodascus capitatus after 48 hrs by Etest
Assay type: functional
Conditions: not given
Outline: (§2)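 Etest on 2% glucose-RPMI agar. Yeast suspensions were swabbed across the plates and strips applied, then incubated at 35°C for 48 h. MIC was the lowest concentration where the elliptical inhibition zone border met the strip scale. Each reading was raised to the next 2-fold dilution on the CLSI scale and converted to log2. Isolates were revived from −70°C stocks on potato dextrose or Sabouraud agar.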
In the case of `C[C@@H](c1nc(-c2ccc(C#N)cc2)cs1)[C@](O)(Cn1cncn1)c1cc(F)ccc1F` [ISAVUCONAZOLE], the MIC50 is reported as 0.125 µg/mL (≈ 0.286 µM) and the MIC90 is reported as 1 µg/mL (≈ 2.29 µM).

Tested on: Rhodotorula mucilaginosa
Experiment: Antifungal activity against Rhodotorula mucilaginosa after 48 hrs by broth microdilution method
Assay type: functional
Conditions: not given
Outline: as §1
Compound `C[C@@H](c1nc(-c2ccc(C#N)cc2)cs1)[C@](O)(Cn1cncn1)c1cc(F)ccc1F` [ISAVUCONAZOLE] has an MIC50 of 0.5 µg/mL (≈ 1.14 µM) and an MIC90 of 2 µg/mL (≈ 4.57 µM).

Tested on: Rhodotorula mucilaginosa
Experiment: Antifungal activity against Rhodotorula mucilaginosa after 48 hrs by Etest
Assay type: functional
Conditions: not given
Outline: as §2
Work on `C[C@@H](c1nc(-c2ccc(C#N)cc2)cs1)[C@](O)(Cn1cncn1)c1cc(F)ccc1F` [ISAVUCONAZOLE] yielded an MIC50 of 1 µg/mL (≈ 2.29 µM) and an MIC90 of 4 µg/mL (≈ 9.14 µM).

Tested on: Saccharomyces cerevisiae
Experiment: Antifungal activity against Saccharomyces cerevisiae after 48 hrs by broth microdilution method
Assay type: functional
Conditions: not given
Outline: as §1
`C[C@@H](c1nc(-c2ccc(C#N)cc2)cs1)[C@](O)(Cn1cncn1)c1cc(F)ccc1F` [ISAVUCONAZOLE] gave an MIC50 of 0.03 µg/mL (≈ 0.0686 µM) and an MIC90 of 0.5 µg/mL (≈ 1.14 µM).

Tested on: Saccharomyces cerevisiae
Experiment: Antifungal activity against Saccharomyces cerevisiae after 48 hrs by Etest
Assay type: functional
Conditions: not given
Outline: as §2
For `C[C@@H](c1nc(-c2ccc(C#N)cc2)cs1)[C@](O)(Cn1cncn1)c1cc(F)ccc1F` [ISAVUCONAZOLE], the MIC50 was 0.125 µg/mL (≈ 0.286 µM) and the MIC90 was 0.5 µg/mL (≈ 1.14 µM).

Tested on: Cutaneotrichosporon mucoides
Experiment: Antifungal activity against Trichosporon mucoides after 48 hrs by broth microdilution method
Assay type: functional
Conditions: not given
Outline: as §1
Work on `C[C@@H](c1nc(-c2ccc(C#N)cc2)cs1)[C@](O)(Cn1cncn1)c1cc(F)ccc1F` [ISAVUCONAZOLE] yielded an MIC50 of 0.06 µg/mL (≈ 0.137 µM) and an MIC90 of 0.5 µg/mL (≈ 1.14 µM).

Tested on: Cutaneotrichosporon mucoides
Experiment: Antifungal activity against Trichosporon mucoides after 48 hrs by Etest
Assay type: functional
Conditions: not given
Outline: as §2
`C[C@@H](c1nc(-c2ccc(C#N)cc2)cs1)[C@](O)(Cn1cncn1)c1cc(F)ccc1F` [ISAVUCONAZOLE] gave an MIC50 of 0.06 µg/mL (≈ 0.137 µM) and an MIC90 of 0.125 µg/mL (≈ 0.286 µM).

Tested on: Trichosporon inkin
Experiment: Antifungal activity against Trichosporon inkin after 48 hrs by broth microdilution method
Assay type: functional
Conditions: not given
Outline: as §1
Work on `C[C@@H](c1nc(-c2ccc(C#N)cc2)cs1)[C@](O)(Cn1cncn1)c1cc(F)ccc1F` [ISAVUCONAZOLE] yielded an MIC50 of 0.06 µg/mL (≈ 0.137 µM) and an MIC90 of 0.5 µg/mL (≈ 1.14 µM).

Tested on: Trichosporon inkin
Experiment: Antifungal activity against Trichosporon inkin after 48 hrs by Etest
Assay type: functional
Conditions: not given
Outline: as §2
In the case of `C[C@@H](c1nc(-c2ccc(C#N)cc2)cs1)[C@](O)(Cn1cncn1)c1cc(F)ccc1F` [ISAVUCONAZOLE], the MIC50 is reported as 0.06 µg/mL (≈ 0.137 µM) and the MIC90 is reported as 0.125 µg/mL (≈ 0.286 µM).

Tested on: not listed separately
Experiment: Antifungal activity against Trichosporon jirovecii after 48 hrs by broth microdilution method
Assay type: functional
Conditions: Cutaneotrichosporon jirovecii
Outline: as §1
In the case of `C[C@@H](c1nc(-c2ccc(C#N)cc2)cs1)[C@](O)(Cn1cncn1)c1cc(F)ccc1F` [ISAVUCONAZOLE], the MIC50 is reported as 0.06 µg/mL (≈ 0.137 µM) and the MIC90 is reported as 0.5 µg/mL (≈ 1.14 µM).

Tested on: not listed separately
Experiment: Antifungal activity against Trichosporon jirovecii after 48 hrs by Etest
Assay type: functional
Conditions: Cutaneotrichosporon jirovecii
Outline: as §2
For `C[C@@H](c1nc(-c2ccc(C#N)cc2)cs1)[C@](O)(Cn1cncn1)c1cc(F)ccc1F` [ISAVUCONAZOLE], the MIC50 was 0.06 µg/mL (≈ 0.137 µM) and the MIC90 was 0.125 µg/mL (≈ 0.286 µM).

Tested on: not listed separately
Experiment: Antifungal activity against Trichosporon domesticum after 48 hrs by broth microdilution method
Assay type: functional
Conditions: Apiotrichum domesticum
Outline: as §1
Compound `C[C@@H](c1nc(-c2ccc(C#N)cc2)cs1)[C@](O)(Cn1cncn1)c1cc(F)ccc1F` [ISAVUCONAZOLE] has an MIC50 of 0.06 µg/mL (≈ 0.137 µM) and an MIC90 of 0.5 µg/mL (≈ 1.14 µM).

Tested on: not listed separately
Experiment: Antifungal activity against Trichosporon domesticum after 48 hrs by Etest
Assay type: functional
Conditions: Apiotrichum domesticum
Outline: as §2
`C[C@@H](c1nc(-c2ccc(C#N)cc2)cs1)[C@](O)(Cn1cncn1)c1cc(F)ccc1F` [ISAVUCONAZOLE] gave an MIC50 of 0.06 µg/mL (≈ 0.137 µM) and an MIC90 of 0.125 µg/mL (≈ 0.286 µM).

Tested on: Trichosporon asahii
Experiment: Antifungal activity against Trichosporon asahii after 48 hrs by broth microdilution method
Assay type: functional
Conditions: not given
Outline: as §1
`C[C@@H](c1nc(-c2ccc(C#N)cc2)cs1)[C@](O)(Cn1cncn1)c1cc(F)ccc1F` [ISAVUCONAZOLE] showed an MIC50 of 0.06 µg/mL (≈ 0.137 µM) and an MIC90 of 0.5 µg/mL (≈ 1.14 µM).

Tested on: Trichosporon asahii
Experiment: Antifungal activity against Trichosporon asahii after 48 hrs by Etest
Assay type: functional
Conditions: not given
Outline: as §2
Work on `C[C@@H](c1nc(-c2ccc(C#N)cc2)cs1)[C@](O)(Cn1cncn1)c1cc(F)ccc1F` [ISAVUCONAZOLE] yielded an MIC50 of 0.06 µg/mL (≈ 0.137 µM) and an MIC90 of 0.125 µg/mL (≈ 0.286 µM).

Tested on: Cutaneotrichosporon mucoides
Experiment: Antifungal activity against Trichosporon mucoides assessed as percent susceptible isolates after 48 hrs by broth microdilution method
Assay type: functional
Conditions: not given
Outline: (§3)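 Broth microdilution MICs (CLSI, 35°C, visual read at 48 h) were sorted into categories using CLSI M27-A3 triazole breakpoints. Susceptible was ≤1 or ≤8 μg/ml, SDD was 2 or 16–32 μg/ml, and resistant was ≥4 or ≥64 μg/ml, depending on the agent. Each category is the percentage of isolates falling in it.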
In the case of `C[C@@H](c1nc(-c2ccc(C#N)cc2)cs1)[C@](O)(Cn1cncn1)c1cc(F)ccc1F` [ISAVUCONAZOLE], the MIC50 is reported as 0.06 µg/mL (≈ 0.137 µM) and the MIC90 is reported as 0.5 µg/mL (≈ 1.14 µM).

Tested on: Cutaneotrichosporon mucoides
Experiment: Antifungal activity against Trichosporon mucoides assessed as percent susceptible/dose-dependent isolates after 48 hrs by broth microdilution method
Assay type: functional
Conditions: not given
Outline: as §3
With `C[C@@H](c1nc(-c2ccc(C#N)cc2)cs1)[C@](O)(Cn1cncn1)c1cc(F)ccc1F` [ISAVUCONAZOLE] the MIC50 was 0.06 µg/mL (≈ 0.137 µM) and the MIC90 was 0.5 µg/mL (≈ 1.14 µM).

Tested on: Trichosporon
Experiment: Antifungal activity against Trichosporon sp. after 3 days by broth microdilution method
Assay type: functional
Conditions: 72 h
With `C[C@@H](c1nc(-c2ccc(C#N)cc2)cs1)[C@](O)(Cn1cncn1)c1cc(F)ccc1F` [ISAVUCONAZOLE] the MIC50 was 0.06 µg/mL (≈ 0.137 µM) and the MIC90 was 0.5 µg/mL (≈ 1.14 µM).

Tested on: Trichosporon
Experiment: Antifungal activity against Trichosporon sp. after 4 days by Etest
Assay type: functional
Conditions: 96 h
In the case of `C[C@@H](c1nc(-c2ccc(C#N)cc2)cs1)[C@](O)(Cn1cncn1)c1cc(F)ccc1F` [ISAVUCONAZOLE], the MIC50 is reported as 0.06 µg/mL (≈ 0.137 µM) and the MIC90 is reported as 0.125 µg/mL (≈ 0.286 µM).
